Results: ChEMBL document CHEMBL1140864, “The synthesis of ursolic acid derivatives with cytotoxic activity and the investigation of their preliminary mechanism of action” (Bioorg Med Chem, 2009)

Assays:
[1] = test system: HeLa; experiment: Antiproliferative activity against human HeLa cells after 96 hrs by MTT assay; assay type: functional, cell-based
In short: (§1)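 Cells grown in RPMI 1640 with 10% FBS and penicillin/streptomycin at […] °C, 5% CO2. Trypsinised cells seeded at 1.0–2.0 × 10³ per well overnight, then exposed to a concentration range in medium for 96 h. MTT (1 mg/mL) added for 4 h, formazan dissolved in DMSO, read at 490 nm. IC50 is the concentration that cuts cell number to 50%; at least three repeats.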

[2] = test system: HeLa; experiment: Antiproliferative activity against human HeLa cells at 10 uM after 96 hrs by MTT assay; assay type: functional
In short: (§2)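 Same MTT set-up (RPMI 1640/10% FBS, 1.0–2.0 × 10³ cells per well, 96 h exposure, 4 h MTT, formazan in DMSO read at 490 nm). Value is the percent inhibition at a single 10 µM concentration. Experiments repeated at least three times.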

[3] = test system: HeLa; experiment: Cell cycle arrest in human HeLa cells by accumulation at G1 phase at 5.0 uM after 24 hrs using PI staining by flow cytometry; assay type: functional
In short: (§3)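 HeLa cells exposed for 24 h to 2.5, 5.0 or 10.0 µM; vehicle control 0.1% DMSO. Cellular DNA stained with propidium iodide, and cell-cycle phase fractions measured by flow cytometry. Experiments done three times.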

[4] = test system: HeLa; experiment: Induction of apoptosis in human HeLa cells assessed as DNA fragmentation after 24 hrs by agarose gel electrophoresis; assay type: functional, cell-based
In short: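 HeLa cells treated for 24 h, washed twice in PBS and lysed in 100 mM NaCl, 10 mM Tris–HCl pH 8.0, 25 mM EDTA, 0.1 mg/ml proteinase K at 50 °C for 12 h. DNA taken through phenol/chloroform/isoamyl alcohol and chloroform/isoamyl alcohol extraction, centrifuged at 12,000g for 30 min, then run on an agarose gel to look for laddering.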

[5] = test system: HeLa; experiment: Cell cycle arrest in human HeLa cells by accumulation at S phase at 10.0 uM after 24 hrs using PI staining by flow cytometry; assay type: functional; in short: as §3
[6] = test system: HeLa; experiment: Cell cycle arrest in human HeLa cells by accumulation at G2/M phase at 2.5 uM after 24 hrs using PI staining by flow cytometry; assay type: functional; in short: as §3
[7] = test system: HeLa; experiment: Cell cycle arrest in human HeLa cells by accumulation at S phase at 2.5 uM after 24 hrs using PI staining by flow cytometry; assay type: functional; in short: as §3
[8] = test system: HeLa; experiment: Induction of apoptosis in human HeLa cells assessed as apoptotic cells at 10 uM by flow cytometry; assay type: functional
In short: (§4)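 HeLa cells given 2.5, 5.0 or 10.0 µM and stained with propidium iodide. Apoptotic cells counted by flow cytometry as nuclei with sub-diploid DNA content, the region below the G1 peak; untreated cells served as control. Run three times.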

[9] = test system: HeLa; experiment: Cell cycle arrest in human HeLa cells by accumulation at S phase at 5.0 uM after 24 hrs using PI staining by flow cytometry; assay type: functional; in short: as §3
[10] = test system: BGC-823; experiment: Antiproliferative activity against human BGC823 cells after 96 hrs by MTT assay; assay type: functional, cell-based; details: BGC-823, 96 h; in short: as §1
[11] = test system: HeLa; experiment: Cell cycle arrest in human HeLa cells by accumulation at G1 phase at 2.5 uM after 24 hrs using PI staining by flow cytometry; assay type: functional; in short: as §3
[12] = test system: HeLa; experiment: Cell cycle arrest in human HeLa cells by accumulation at G2/M phase at 10.0 uM after 24 hrs using PI staining by flow cytometry; assay type: functional; in short: as §3
[13] = test system: BGC-823; experiment: Antiproliferative activity against human BGC823 cells at 10 uM after 96 hrs by MTT assay; assay type: functional; details: BGC-823, 96 h; in short: as §2
[14] = test system: HeLa; experiment: Cell cycle arrest in human HeLa cells by accumulation at G1 phase at 10.0 uM after 24 hrs using PI staining by flow cytometry; assay type: functional; in short: as §3
[15] = test system: SK-OV-3; experiment: Antiproliferative activity against human SKOV3 cells after 96 hrs by MTT assay; assay type: functional, cell-based; details: SK-OV-3, 96 h; in short: as §1
[16] = test system: HeLa; experiment: Induction of apoptosis in human HeLa cells assessed as sub-diploid DNA content after 24 hrs by flow cytometry; assay type: functional, cell-based; in short: as §4
[17] = test system: SK-OV-3; experiment: Antiproliferative activity against human SKOV3 cells at 10 uM after 96 hrs by MTT assay; assay type: functional; details: SK-OV-3, 96 h; in short: as §2
[18] = test system: HeLa; experiment: Cell cycle arrest in human HeLa cells by accumulation at G2/M phase at 5.0 uM after 24 hrs using PI staining by flow cytometry; assay type: functional; in short: as §3

## CCC(C)C(NC(=O)[C@]12CC[C@@H](C)[C@H](C)[C@H]1C1=CC[C@@H]3[C@@]4(C)CC[C@H](OC(C)=O)C(C)(C)[C@@H]4CC[C@@]3(C)[C@]1(C)CC2)C(=O)OC (stereo not given in full)
[1]
  IC50: > 10 µM
[2]
  inhibition at 10 µM: 15.9%

## CC(=O)OCC(C)NC(=O)[C@]12CC[C@@H](C)[C@H](C)[C@H]1C1=CC[C@@H]3[C@@]4(C)CC[C@H](OC(C)=O)C(C)(C)[C@@H]4CC[C@@]3(C)[C@]1(C)CC2 (stereo not given in full)
[3]
  Activity: 46.7%
[4]
  Activity: Dose-dependent effect
[1]
  IC50: 2.62 µM
[5]
  Activity: 54%
[6]
  Activity: 13.6%
[7]
  Activity: 39.4%
[8]
  Activity: 32.5%
[9]
  Activity: 44.8%
[10]
  IC50: 8.3 µM
[11]
  Activity: 47%
[12]
  Activity: 9.3%
[2]
  inhibition at 10 µM: 69.3%
[13]
  inhibition at 10 µM: 56.3%
[14]
  Activity: 36.7%
[15]
  IC50: 2.24 µM
[16]
  Activity: Dose-dependent effect
[17]
  inhibition at 10 µM: 70.5%
[18]
  Activity: 8.5%

## CC(O)C(NC(=O)[C@]12CC[C@@H](C)[C@H](C)[C@H]1C1=CC[C@@H]3[C@@]4(C)CC[C@H](O)C(C)(C)[C@@H]4CC[C@@]3(C)[C@]1(C)CC2)C(=O)O (stereo not given in full)
[1]
  IC50: > 10 µM
[2]
  inhibition at 10 µM: 22%

## CC(=O)O[C@H]1CC[C@]2(C)[C@H]3CC=C4[C@@H]5[C@@H](C)[C@H](C)CC[C@]5(C(=O)Nc5ccccc5CO)CC[C@@]4(C)[C@]3(C)CC[C@H]2C1(C)C
[1]
  IC50: 1.63 µM
[2]
  inhibition at 10 µM: 77.5%

## C[C@H]1[C@H](C)CC[C@]2(C(=O)O)CC[C@]3(C)C(=CC[C@@H]4[C@@]5(C)CC[C@H](O)C(C)(C)[C@@H]5CC[C@]43C)[C@H]12 [URSOLIC ACID]
[1]
  IC50: > 10 µM
[10]
  IC50: > 10 µM
[2]
  inhibition at 10 µM: 12.4%
[13]
  inhibition at 10 µM: 10.2%
[15]
  IC50: > 10 µM
[17]
  inhibition at 10 µM: 9.06%

## CC(=O)OCCNC(=O)[C@]12CC[C@@H](C)[C@H](C)[C@H]1C1=CC[C@@H]3[C@@]4(C)CC[C@H](OC(C)=O)C(C)(C)[C@@H]4CC[C@@]3(C)[C@]1(C)CC2
[3]
  Activity: 41.8%
[4]
  Activity: Dose-dependent effect
[1]
  IC50: 1.13 µM
[5]
  Activity: 44.8%
[6]
  Activity: 9.2%
[7]
  Activity: 49.8%
[8]
  Activity: 35.3%
[9]
  Activity: 45.9%
[10]
  IC50: > 10 µM
[11]
  Activity: 41.1%
[12]
  Activity: 4.2%
[2]
  inhibition at 10 µM: 73.5%
[13]
  inhibition at 10 µM: 42%
[14]
  Activity: 51.1%
[15]
  IC50: 6.09 µM
[16]
  Activity: Dose-dependent effect
[17]
  inhibition at 10 µM: 54.8%
[18]
  Activity: 12.3%

## CC(=O)O[C@H]1CC[C@]2(C)[C@H]3CC=C4[C@@H]5[C@@H](C)[C@H](C)CC[C@]5(C(=O)NCCO)CC[C@@]4(C)[C@]3(C)CC[C@H]2C1(C)C
[1]
  IC50: 10.8 µM
[2]
  inhibition at 10 µM: 50.3%

## COC(=O)CNC(=O)[C@]12CC[C@@H](C)[C@H](C)[C@H]1C1=CC[C@@H]3[C@@]4(C)CC[C@H](OC(C)=O)C(C)(C)[C@@H]4CC[C@@]3(C)[C@]1(C)CC2
[1]
  IC50: 4.86 µM
[10]
  IC50: > 10 µM
[2]
  inhibition at 10 µM: 61.7%
[13]
  inhibition at 10 µM: 17.9%

## C[C@H]1[C@H](C)CC[C@]2(C(=O)NCC(=O)O)CC[C@]3(C)C(=CC[C@@H]4[C@@]5(C)CC[C@H](O)C(C)(C)[C@@H]5CC[C@]43C)[C@H]12
[1]
  IC50: > 10 µM
[2]
  inhibition at 10 µM: 15.6%

## CC(=O)O[C@H]1C(=O)[C@@]2(C)[C@H]([C@H](OC(=O)c3ccccc3)[C@]3(O)C[C@H](OC(=O)[C@H](O)[C@@H](NC(=O)c4ccccc4)c4ccccc4)C(C)=C1C3(C)C)[C@]1(OC(C)=O)CO[C@@H]1C[C@@H]2O [PACLITAXEL]
[10]
  IC50: 0.016 µM
[15]
  IC50: 0.001 µM

## C[C@H]1[C@H](C)CC[C@]2(C(=O)NC(Cc3ccc(O)cc3)C(=O)O)CC[C@]3(C)C(=CC[C@@H]4[C@@]5(C)CC[C@H](O)C(C)(C)[C@@H]5CC[C@]43C)[C@H]12 (stereo not given in full)
[1]
  IC50: > 10 µM
[2]
  inhibition at 10 µM: 23.6%
